# Calls of active or inactive are those of the source. The rule behind the calls is not given here.
# Tests used:
# [1] = test system: Androgen receptor (Homo sapiens), P10275 [T878A]; assay: Activity in human PC3 cells expressing androgen receptor T877A mutant assessed as ARE-dependent transactivation at 0.1 uM after 24 hrs by luciferase reporter gene assay in absence of DHT; format: cell-based; conditions: PC-3
# Summary of the method: (§1)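 PC-3 cells, which lack endogenous AR, transiently transfected with plasmids expressing human AR (WT, T877A, W741C or H874Y) plus an ARE-driven MMTV-luc reporter. Cells were treated with or without 0.1 nM DHT. Firefly luciferase was standardized to a Renilla control and normalized to the 0.1 nM DHT signal. Mean ± sd.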
# [2] = target: T1, Progesterone receptor (Homo sapiens) (UniProt P06401); assay: Agonist activity at human PR B-form expressed in human PC3 cells assessed as receptor transactivation at 1 uM after 24 hrs by luciferase reporter gene assay; format: functional, cell-based; conditions: PC-3
# T1 sequence (whole entry): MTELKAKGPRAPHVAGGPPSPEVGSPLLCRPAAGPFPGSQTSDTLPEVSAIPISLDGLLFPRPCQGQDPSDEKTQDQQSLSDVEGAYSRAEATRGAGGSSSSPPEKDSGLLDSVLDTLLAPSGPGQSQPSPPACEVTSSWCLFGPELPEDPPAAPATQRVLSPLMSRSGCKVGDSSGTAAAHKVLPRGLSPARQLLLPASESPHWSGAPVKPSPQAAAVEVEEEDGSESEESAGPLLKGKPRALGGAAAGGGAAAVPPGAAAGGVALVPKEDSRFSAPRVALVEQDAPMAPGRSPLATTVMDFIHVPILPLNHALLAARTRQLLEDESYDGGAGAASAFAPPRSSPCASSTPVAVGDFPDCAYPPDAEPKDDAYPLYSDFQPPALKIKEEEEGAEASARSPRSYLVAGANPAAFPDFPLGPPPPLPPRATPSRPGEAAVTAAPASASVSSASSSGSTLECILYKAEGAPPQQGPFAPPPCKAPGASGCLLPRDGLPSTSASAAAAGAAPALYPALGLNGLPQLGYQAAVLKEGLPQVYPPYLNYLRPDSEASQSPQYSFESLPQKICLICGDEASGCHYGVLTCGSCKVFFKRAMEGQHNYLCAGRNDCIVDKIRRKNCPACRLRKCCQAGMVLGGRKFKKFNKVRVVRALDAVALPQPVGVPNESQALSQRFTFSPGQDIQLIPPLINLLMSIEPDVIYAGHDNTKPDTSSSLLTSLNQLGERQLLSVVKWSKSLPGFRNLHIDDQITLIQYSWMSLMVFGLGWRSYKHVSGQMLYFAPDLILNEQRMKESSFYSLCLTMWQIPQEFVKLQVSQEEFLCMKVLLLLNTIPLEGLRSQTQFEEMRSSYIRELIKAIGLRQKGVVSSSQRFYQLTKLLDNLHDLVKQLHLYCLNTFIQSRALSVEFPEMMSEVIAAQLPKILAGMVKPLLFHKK
# Summary of the method: (§2)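 PC-3 cells carrying a luciferase reporter for transactivation by the human PR B form. Antagonist mode used 10 nM R5020 as the agonist. Agonist mode ran in the absence of R5020. Luciferase read-out.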
# PC-3 [3] = assay: Activity in human PC3 cells expressing androgen receptor H874Y mutant assessed as ARE-dependent transactivation at 1 uM after 24 hrs by luciferase reporter gene assay in absence of DHT; format: cell-based; summary of the method: as §1
# [4] = target: T2, Androgen receptor (Homo sapiens) (UniProt P10275); assay: Activity in human PC3 cells expressing wild-type androgen receptor assessed as ARE-dependent transactivation at 0.1 uM after 24 hrs by luciferase reporter gene assay in absence of DHT; format: cell-based; conditions: PC-3; summary of the method: as §1
# T2 sequence (whole entry): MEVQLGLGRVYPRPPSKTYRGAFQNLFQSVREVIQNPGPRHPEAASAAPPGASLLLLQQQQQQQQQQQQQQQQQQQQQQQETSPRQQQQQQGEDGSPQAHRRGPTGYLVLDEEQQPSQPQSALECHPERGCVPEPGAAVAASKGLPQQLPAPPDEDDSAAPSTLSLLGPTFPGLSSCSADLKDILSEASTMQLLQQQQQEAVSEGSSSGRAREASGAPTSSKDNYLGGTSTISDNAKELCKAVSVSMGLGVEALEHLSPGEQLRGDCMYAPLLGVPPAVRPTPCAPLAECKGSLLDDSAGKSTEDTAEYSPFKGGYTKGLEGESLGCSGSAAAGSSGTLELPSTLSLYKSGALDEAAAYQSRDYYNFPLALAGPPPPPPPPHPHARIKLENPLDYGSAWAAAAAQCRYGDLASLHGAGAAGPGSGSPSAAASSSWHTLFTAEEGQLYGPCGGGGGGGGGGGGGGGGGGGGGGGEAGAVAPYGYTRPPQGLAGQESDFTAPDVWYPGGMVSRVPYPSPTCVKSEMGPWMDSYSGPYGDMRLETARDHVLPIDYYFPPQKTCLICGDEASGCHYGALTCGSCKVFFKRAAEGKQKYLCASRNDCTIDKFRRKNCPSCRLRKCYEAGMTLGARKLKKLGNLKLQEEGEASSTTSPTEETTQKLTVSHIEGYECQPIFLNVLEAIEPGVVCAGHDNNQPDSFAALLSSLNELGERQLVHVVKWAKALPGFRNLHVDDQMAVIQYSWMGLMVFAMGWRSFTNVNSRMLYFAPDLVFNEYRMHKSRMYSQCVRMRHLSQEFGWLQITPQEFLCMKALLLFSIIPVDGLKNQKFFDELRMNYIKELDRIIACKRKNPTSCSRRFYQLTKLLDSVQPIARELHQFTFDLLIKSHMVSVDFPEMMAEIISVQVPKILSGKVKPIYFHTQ
# [5] = Cytotoxicity against human MDA PCa 2b cells after 72 hrs by MTT assay; format: functional, cell-based
# CWR22R = assay: Cytotoxicity against human 22Rv1 cells after 72 hrs by MTT assay; format: functional, cell-based; conditions: 22Rv1, 72 h
# LNCaP [6] = assay: Suppression of DHT-stimulated growth of human LNCAP cells after 72 hrs; format: functional, cell-based
# PC-3 [7] = assay: Antiandrogenic activity in human PC3 cells expressing androgen receptor W741C mutant assessed as inhibition of DHT-induced ARE-dependent transactivation at 1 uM after 24 hrs by luciferase reporter gene assay; format: cell-based; summary of the method: as §1
# [8] = target: T1, Progesterone receptor (Homo sapiens); assay: Antagonist activity at human PR B-form expressed in human PC3 cells assessed as inhibition of R5020-induced transactivation at 0.1 uM after 24 hrs by luciferase reporter gene assay; format: functional, cell-based; conditions: PC-3; summary of the method: as §2
# PC-3 [9] = assay: Antiandrogenic activity in human PC3 cells expressing androgen receptor H874Y mutant assessed as inhibition of DHT-induced ARE-dependent transactivation at 1 uM after 24 hrs by luciferase reporter gene assay; format: cell-based; summary of the method: as §1
# LNCaP [10] = assay: Suppression of DHT-stimulated growth of human LNCAP cells after 72 hrs with increasing concentration of DHT; format: functional, cell-based
# [11] = target: T1, Progesterone receptor (Homo sapiens); assay: Agonist activity at human PR B-form expressed in human PC3 cells assessed as receptor transactivation at 0.1 uM after 24 hrs by luciferase reporter gene assay; format: functional, cell-based; conditions: PC-3; summary of the method: as §2
# PC-3 [12] = assay: Suppression of DHT-stimulated growth of human PC3 cells after 72 hrs with increasing concentration of DHT; format: functional, cell-based
# Chain of Androgen receptor (Homo sapiens), P10275 [T878A] (P10275 whole entry T878A): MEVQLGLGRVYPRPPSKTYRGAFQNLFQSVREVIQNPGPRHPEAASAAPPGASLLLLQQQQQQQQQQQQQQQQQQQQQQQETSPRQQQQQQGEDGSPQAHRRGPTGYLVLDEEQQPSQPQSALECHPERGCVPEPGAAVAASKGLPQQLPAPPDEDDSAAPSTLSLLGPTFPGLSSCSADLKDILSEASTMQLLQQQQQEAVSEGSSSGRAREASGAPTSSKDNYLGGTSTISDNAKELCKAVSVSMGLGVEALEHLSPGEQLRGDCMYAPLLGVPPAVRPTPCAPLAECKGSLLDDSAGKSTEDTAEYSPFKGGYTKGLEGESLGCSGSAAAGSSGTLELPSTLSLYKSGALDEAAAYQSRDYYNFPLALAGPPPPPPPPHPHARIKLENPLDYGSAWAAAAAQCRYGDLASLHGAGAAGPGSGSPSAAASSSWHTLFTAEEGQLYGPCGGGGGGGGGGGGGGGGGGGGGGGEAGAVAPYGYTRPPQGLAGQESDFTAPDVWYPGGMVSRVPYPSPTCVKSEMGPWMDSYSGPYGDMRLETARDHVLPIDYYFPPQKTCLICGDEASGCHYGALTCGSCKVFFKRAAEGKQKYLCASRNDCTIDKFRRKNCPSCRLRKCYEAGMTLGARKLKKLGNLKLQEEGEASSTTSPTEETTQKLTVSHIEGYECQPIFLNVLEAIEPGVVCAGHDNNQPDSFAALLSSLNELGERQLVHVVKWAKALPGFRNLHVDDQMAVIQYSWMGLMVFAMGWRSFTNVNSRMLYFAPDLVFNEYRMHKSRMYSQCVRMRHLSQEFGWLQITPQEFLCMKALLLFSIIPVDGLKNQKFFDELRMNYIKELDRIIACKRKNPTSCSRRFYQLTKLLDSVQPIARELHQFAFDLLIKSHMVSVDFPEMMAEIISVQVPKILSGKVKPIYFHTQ
structure (smiles),measurement,setting,value
COc1cc(/C=C(\C(=O)/C=C/C2=C(C)CCCC2(C)C)C(=O)/C=C/c2ccc(O)c(OC)c2)ccc1O,Activity,[1],inactive
same,Activity,[2],inactive
same,Activity,PC-3 [3],inactive
same,Activity,[4],inactive
same,IC50,[5],2500 nM
same,IC50,CWR22R,2200 nM
same,Activity,LNCaP [6],Dose-dependent effect
same,Activity,PC-3 [7],Active
same,Activity,[8],inactive
same,Activity,PC-3 [9],Active
same,Activity,LNCaP [10],inactive
same,Activity,[11],inactive
same,Activity,PC-3 [12],Active

# From ChEMBL document CHEMBL1153534, “Design and synthesis of androgen receptor antagonists with bulky side chains for overcoming antiandrogen resistance” (J Med Chem, 2009)
